The results in this text go back to ChEMBL document CHEMBL1132939, “Design and synthesis of trans-N-[4-[2-(6-cyano-1,2,3, 4-tetrahydroisoquinolin-2-yl)ethyl]cyclohexyl]-4-quinolinecarboxamide (SB-277011): A potent and selective dopamine D(3) receptor antagonist with high oral bioavailability and CNS penetration in the rat” (J Med Chem, 2000).

The target of data set [1] is D(3) dopamine receptor (Homo sapiens, UniProt P35462). As to the kind of experiment: Binding affinity for human Dopamine receptor D3 expressed in CHO cells. The class given is cell-based.
Sequence of D(3) dopamine receptor (P35462 whole entry): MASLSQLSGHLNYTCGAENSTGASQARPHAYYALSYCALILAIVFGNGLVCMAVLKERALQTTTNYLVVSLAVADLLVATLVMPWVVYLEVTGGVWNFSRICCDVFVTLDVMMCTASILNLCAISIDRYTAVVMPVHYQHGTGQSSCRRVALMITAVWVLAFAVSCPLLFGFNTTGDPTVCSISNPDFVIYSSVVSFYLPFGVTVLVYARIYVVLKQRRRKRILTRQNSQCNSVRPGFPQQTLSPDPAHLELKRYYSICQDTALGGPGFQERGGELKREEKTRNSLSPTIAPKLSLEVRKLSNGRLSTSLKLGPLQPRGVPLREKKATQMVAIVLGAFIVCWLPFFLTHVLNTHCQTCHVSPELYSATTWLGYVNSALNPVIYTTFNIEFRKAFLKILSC
Data set [2] concerns the target 5-hydroxytryptamine receptor 1B (Homo sapiens, UniProt P28222). As to the kind of experiment: Binding activity against human 5-hydroxytryptamine 1B receptor. The method in brief: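 Radioligand competition binding to human receptor, run by a procedure described in an earlier paper. Binding curves were fitted with an iterative four-parameter logistic model to give IC50, which was then converted to pKi.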

Data set [3] addresses D(2) dopamine receptor (Homo sapiens, UniProt P14416). As to the kind of experiment: Binding affinity for human Dopamine receptor D2 expressed in CHO cells. The class given is cell-based.
Data set [4] concerns the target 5-hydroxytryptamine receptor 1D (Homo sapiens, UniProt P28221). As to the kind of experiment: Binding activity against human 5-hydroxytryptamine 1D receptor.
Data set [5] can be described thus: Compound was evaluated for its Half life in rat. Particulars: in vivo.
Data set [6] in a line: Compound was evaluated for Blood clearance in rat. Conditions: whole blood.
Data set [7] concerns the target Cytochrome P450 2D6 (Homo sapiens, UniProt P10635). As to the kind of experiment: Inhibition of cytochrome P450 2D6. Format: ADME.
Data set [8] is described as follows: Oral bioavailability in rat. Particulars: in vivo.

pIC50, pKi: −log10 of the molar value.

Sequence of 5-hydroxytryptamine receptor 1B (P28222 whole entry): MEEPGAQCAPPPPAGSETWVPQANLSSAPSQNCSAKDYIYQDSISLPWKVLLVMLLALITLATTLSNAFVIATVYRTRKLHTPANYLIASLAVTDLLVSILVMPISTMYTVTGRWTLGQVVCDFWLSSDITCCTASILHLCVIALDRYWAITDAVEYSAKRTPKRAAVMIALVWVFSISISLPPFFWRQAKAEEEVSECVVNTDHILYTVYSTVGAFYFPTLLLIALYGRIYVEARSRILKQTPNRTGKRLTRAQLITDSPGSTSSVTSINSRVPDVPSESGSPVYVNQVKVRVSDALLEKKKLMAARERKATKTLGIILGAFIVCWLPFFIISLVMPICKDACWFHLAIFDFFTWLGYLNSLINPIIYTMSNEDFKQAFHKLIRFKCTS
Sequence of D(2) dopamine receptor (P14416 whole entry): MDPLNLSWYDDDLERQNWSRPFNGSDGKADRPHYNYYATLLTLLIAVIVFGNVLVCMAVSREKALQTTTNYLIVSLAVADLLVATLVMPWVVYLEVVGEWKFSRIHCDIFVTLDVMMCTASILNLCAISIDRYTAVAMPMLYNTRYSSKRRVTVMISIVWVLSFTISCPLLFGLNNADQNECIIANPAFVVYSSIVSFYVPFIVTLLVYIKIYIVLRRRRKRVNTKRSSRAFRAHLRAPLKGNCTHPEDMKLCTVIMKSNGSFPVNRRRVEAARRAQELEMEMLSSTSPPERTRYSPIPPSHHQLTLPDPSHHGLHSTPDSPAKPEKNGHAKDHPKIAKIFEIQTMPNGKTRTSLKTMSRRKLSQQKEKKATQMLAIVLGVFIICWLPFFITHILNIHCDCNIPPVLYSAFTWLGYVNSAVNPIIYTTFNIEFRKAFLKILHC
Sequence of 5-hydroxytryptamine receptor 1D (P28221 whole entry): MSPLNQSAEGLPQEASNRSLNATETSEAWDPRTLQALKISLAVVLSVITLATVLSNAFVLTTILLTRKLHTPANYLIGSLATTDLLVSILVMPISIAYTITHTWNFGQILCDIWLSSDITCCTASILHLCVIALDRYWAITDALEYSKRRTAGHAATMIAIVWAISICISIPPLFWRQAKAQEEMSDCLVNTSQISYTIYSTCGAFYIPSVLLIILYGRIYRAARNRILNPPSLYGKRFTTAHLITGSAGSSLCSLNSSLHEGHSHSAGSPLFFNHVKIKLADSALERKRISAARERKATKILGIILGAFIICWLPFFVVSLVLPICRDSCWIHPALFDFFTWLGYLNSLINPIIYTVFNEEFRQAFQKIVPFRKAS
Sequence of Cytochrome P450 2D6 (P10635 whole entry): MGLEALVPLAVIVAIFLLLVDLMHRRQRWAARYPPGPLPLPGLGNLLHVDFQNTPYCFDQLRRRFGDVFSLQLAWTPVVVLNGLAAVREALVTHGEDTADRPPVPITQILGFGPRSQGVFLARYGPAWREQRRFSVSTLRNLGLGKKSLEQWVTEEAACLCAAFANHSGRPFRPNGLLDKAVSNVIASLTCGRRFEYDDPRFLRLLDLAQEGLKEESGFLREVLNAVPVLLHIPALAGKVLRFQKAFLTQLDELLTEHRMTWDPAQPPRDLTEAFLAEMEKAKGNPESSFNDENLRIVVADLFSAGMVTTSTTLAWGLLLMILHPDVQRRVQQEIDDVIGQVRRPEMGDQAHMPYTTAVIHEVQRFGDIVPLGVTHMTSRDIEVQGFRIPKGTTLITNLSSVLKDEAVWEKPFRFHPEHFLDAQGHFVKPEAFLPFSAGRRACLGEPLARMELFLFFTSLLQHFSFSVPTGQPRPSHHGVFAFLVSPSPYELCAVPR

In general, pKi refers to −log10 of the Ki, conventionally taken in molar units. Low values mean a high Ki, high ones a low Ki. For `N#Cc1ccc2c(c1)CN(CCCCNC(=O)/C=C/c1c[nH]c3ccccc13)CC2`, the pKi was 7.90 in data set [1], 6.80 in data set [2], 6.10 in data set [3] and 6.60 in data set [4].

For `N#Cc1ccc2c(c1)CCN(CC[C@H]1CC[C@H](NC(=O)c3ccc4ccccc4c3)CC1)C2`, the pKi in data set [1] was 8.00; in data set [2], < 5.00; in data set [3], 5.80; in data set [4], 7.00.

As usually defined, the half-life is how long it takes for the measured level to halve. A high value points to slow loss. As a reminder, the clearance is a measure of how efficiently the substance is removed, as volume per time. As usually defined, the pIC50 is the negative decadic logarithm of the IC50, by convention in mol/L. Read a high pIC50 as a low IC50. Usually bioavailability stands for the share of a dose that reaches the circulation, judged against a reference dose that is usually intravenous. A high value points to much systemic uptake. For `Cl.N#Cc1ccc2c(c1)CN(CC[C@H]1CC[C@H](NC(=O)c3cc4ccccc4[nH]3)CC1)CC2`, the pKi in data set [2] is 6.20; in data set [4], 7.00. In data set [5], this compound showed a half-life of 6.3 h. Besides, in data set [6], the clearance was found to be 6 mL/min/kg. The same compound gave a pIC50 in data set [7] of 6.10. This compound showed a bioavailability in data set [8] of 43%.

As to `N#Cc1ccc2c(c1)CCN(CC[C@H]1CC[C@H](NC(=O)c3cccc4ccccc34)CC1)C2`, the pKi in data set [1] was 8.10; in data set [3] it was 6.40.

`N#Cc1ccc2c(c1)CN(CC[C@H]1CC[C@H](NC(=O)/C=C/c3c[nH]c4ccccc34)CC1)CC2`: the pKi in data set [1] was 8.50; in data set [3], 6.90.

Broadly, the Inhibition is the relative decrease from the control value, in per cent. A lower Inhibition goes with a weak effect. For the compound `Cl.N#Cc1ccc2c(c1)CCN(CC[C@H]1CC[C@H](NC(=O)c3cc4ccccc4[nH]3)CC1)C2`, the pKi in data set [1] is 7.80; in data set [3] it was 6.10. The compound further gave an Inhibition in data set [7] of 17%.

With `N#Cc1ccc2c(c1)CN(CC[C@H]1CC[C@H](NC(=O)/C=C/c3ccccc3)CC1)CC2`, the negative logarithm of the Ki (pKi) was 8.90 in data set [1], 6.80 in data set [2], 6.80 in data set [3] and 7.00 in data set [4].

For the compound `O=C(/C=C/c1c[nH]c2ccccc12)NCCCCN1CCc2ccc(OS(=O)(=O)C(F)(F)F)cc2C1`, the pKi in data set [2] is 7.00; in data set [4] it was 7.20.

Consider `N#Cc1ccc2c(c1)CCN(CC[C@H]1CC[C@H](NC(=O)/C=C/c3ccc(F)cc3)CC1)C2`, for which the pKi in data set [1] is 8.50; in data set [2], < 5.00; in data set [3], 6.70; in data set [4], 6.20.

On to `N#Cc1ccc2c(c1)CCN(CC[C@H]1CC[C@H](NC(=O)/C=C/c3ccccc3)CC1)C2`, for which the pKi in data set [1] was 8.50; in data set [2] it was 6.00; in data set [3], 6.70; in data set [4] it was 6.50.

For the compound `CS(=O)(=O)c1cccc(/C=C/C(=O)N[C@H]2CC[C@H](CCN3CCc4cc(C#N)ccc4C3)CC2)c1.Cl`, the pKi is 8.30 in data set [1], 5.20 in data set [2], 6.50 in data set [3] and 5.40 in data set [4]. For the same compound, in data set [8], the bioavailability was found to be 45%.
